Reference: ChEMBL document CHEMBL1154114, “7-((4-Substituted)piperazin-1-yl) derivatives of ciprofloxacin: synthesis and in vitro biological evaluation as potential antitumor agents” (Bioorg Med Chem, 2009)

Key:
LoVo = experiment: Antitumor activity against human LoVo cells after 5 days by MTT assay; type: functional, cell-based; conditions: 120 h
Method in brief: (§1)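 Five human cancer lines (prostate PC-3, glioblastoma U373-MG, colorectal LoVo, NSCLC A549, breast MCF-7) plated at 10⁴ to 3×10⁴ cells/mL depending on cell type, allowed 24 h to attach, then cultured 120 h with or without drug at nine concentrations. MTT reduction to formazan read at 570 nm (reference 630 nm).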

PC-3 = experiment: Antitumor activity against human PC3 cells after 5 days by MTT assay; type: functional, cell-based; conditions: PC-3, 120 h; method in brief: as §1
A549 = experiment: Antitumor activity against human A549 cells after 5 days by MTT assay; type: functional, cell-based; conditions: A549, 120 h; method in brief: as §1
[1] = Antitumor activity against human U373MG cells after 5 days by MTT assay; type: functional, cell-based, U-373MG ATCC; conditions: U373 MG, 120 h; method in brief: as §1
MCF7 [2] = experiment: Antitumor activity against human MCF7 cells after 5 days by MTT assay; type: functional, cell-based; conditions: MCF7, 120 h; method in brief: as §1
[3] = Toxicity in ip dosed B6D2F1 mouse assessed as maximum tolerated dose after 28 days; type: organism-based; conditions: in vivo
Method in brief: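 Healthy mice, three per group, each given a single ip dose and observed for up to 28 days. The MTD index is the highest single dose given without causing any deaths in the group.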

[4] = Stability in phosphate buffer of pH 7.4 after 6 days; type: physicochemical; conditions: read-out: Stability
Method in brief: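 Compound dissolved at 1 mM in DMSO, diluted with phosphate buffer pH 7.4 to 1 mL, incubated sealed at 37 °C for 6 days. A t0 aliquot was held at 4 °C. HPLC with 280 nm detection and duplicate injections, with expected degradation products as references. Stability is taken as compound peak area over (compound + degradation product) peak area.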

MC3T3-E1 = experiment: Inhibition of mouse MC3T3-E1 cell proliferation after 48 to 72 hrs; type: functional, cell-based
NCI-H460 = experiment: Inhibition of human NCI-H460 cell proliferation by sulphorodhamine B assay; type: functional, cell-based
EJ = experiment: Inhibition of human EJ cell proliferation by MTT assay; type: functional, cell-based
SK-MEL = experiment: Inhibition of human SK-MEL cell proliferation by MTT assay; type: functional, cell-based
SW480 = experiment: Inhibition of human SW480 cell proliferation by MTT assay; type: functional, cell-based
A-431 = experiment: Inhibition of human A431 cell proliferation by MTT assay; type: functional, cell-based
KB = experiment: Inhibition of human KB cell proliferation by MTT assay; type: functional, cell-based
MCF7 [5] = experiment: Inhibition of human MCF7 cell proliferation by MTT assay; type: functional, cell-based
HeLa [6] = experiment: Inhibition of human HeLa cell proliferation; type: functional, cell-based
HeLa [7] = experiment: Inhibition of human HeLa cell proliferation assessed as bromodeoxyuridine incorporation during DNA synthesis after 48 hrs by ELISA; type: functional, cell-based
MG-63 = experiment: Inhibition of human MG63 cell proliferation assessed as bromodeoxyuridine incorporation during DNA synthesis after 48 hrs by ELISA; type: functional, cell-based; conditions: MG-63, 48 h

SMILES | IC50 (LoVo) [µM] | IC50 (PC-3) [µM] | IC50 (A549) [µM] | IC50 [1] [µM] | IC50 (MCF7 [2]) [µM] | further results
CCCCCCCCCOC(=O)N1CCN(c2cc3c(cc2F)c(=O)c(C(=O)O)cn3C2CC2)CC1 | 30 | 30 | 38 | 283 | 35 | 
CCCCCCCCCC(=O)N1CCN(c2cc3c(cc2F)c(=O)c(C(=O)O)cn3C2CC2)CC1 | 7 | 4 | 3 | 5 | 20 | MTD at 672 h [3]: > 80 mg/kg; remaining at 144 h [4]: 100%
CC(=O)OCC(=O)N1CCN(c2cc3c(cc2F)c(=O)c(C(=O)O)cn3C2CC2)CC1 | 268 | 176 | 373 | 99 | 279 | 
CCCCCCCC(=O)OCC(=O)N1CCN(c2cc3c(cc2F)c(=O)c(C(=O)O)cn3C2CC2)CC1 | 29 | 23 | 16 | 53 | 818 | remaining at 144 h [4]: > 97%
N[C@@H]1[C@H]2CN(c3nc4c(cc3F)c(=O)c(C(=O)O)cn4-c3ccc(F)cc3F)C[C@@H]12 [TROVAFLOXACIN] |  |  |  |  |  | IC50 (MC3T3-E1): < 1.2 µM
CCCCCCCCCCCCCCCC(=O)N1CCN(c2cc3c(cc2F)c(=O)c(C(=O)O)cn3C2CC2)CC1 |  |  |  |  |  | remaining at 144 h [4]: 100%
CCCCCCCCCCCC(=O)N1CCN(c2cc3c(cc2F)c(=O)c(C(=O)O)cn3C2CC2)CC1 | 45 | 4 | 7 | 18 | 108 | 
CCCCCCCCC(=O)N1CCN(c2cc3c(cc2F)c(=O)c(C(=O)O)cn3C2CC2)CC1 | 30 | 7 | 6 | 24 | 26 | 
CCCCCCCCCCCCCC(=O)OCC(=O)N1CCN(c2cc3c(cc2F)c(=O)c(C(=O)O)cn3C2CC2)CC1 | 766 | 745 | 742 | 748 | 828 | 
CCn1cc(C(=O)O)c(=O)c2cc(F)c(N3CCNCC3)nc21 [ENOXACIN] |  |  |  |  |  | IC50 (NCI-H460): 36 µM; IC50 (EJ): 178 µM; IC50 (SK-MEL): 196 µM; IC50 (SW480): 159 µM; IC50 (A-431): 150 µM; IC50 (KB): 137 µM; IC50 (MCF7 [5]): 193 µM; IC50 (HeLa [6]): 170 µM
CCCC(=O)OCC(=O)N1CCN(c2cc3c(cc2F)c(=O)c(C(=O)O)cn3C2CC2)CC1 | 613 | 715 | 456 | 586 | 1000 | remaining at 144 h [4]: 100%
CCCCCCCCC(=O)OCC(=O)N1CCN(c2cc3c(cc2F)c(=O)c(C(=O)O)cn3C2CC2)CC1 | 267 | 257 | 216 | 272 | 255 | 
C[C@H]1COc2c(N3CCN(C)CC3)c(F)cc3c(=O)c(C(=O)O)cn1c23 [LEVOFLOXACIN] |  |  |  |  |  | IC50 (NCI-H460): 152 µM; IC50 (MC3T3-E1): 220 µM
CCCC(=O)N1CCN(c2cc3c(cc2F)c(=O)c(C(=O)O)cn3C2CC2)CC1 | 148 | 85 | 697 | 104 | 172 | 
CCC(=O)N1CCN(c2cc3c(cc2F)c(=O)c(C(=O)O)cn3C2CC2)CC1 | 306 | 352 | 402 | 279 | 727 | 
COc1c(N2C[C@@H]3CCCN[C@@H]3C2)c(F)cc2c(=O)c(C(=O)O)cn(C3CC3)c12 [MOXIFLOXACIN] |  |  |  |  |  | IC50 (HeLa [7]): 320 µM; IC50 (MG-63): 230 µM
CCCCCCCCCC(=O)OCC(=O)N1CCN(c2cc3c(cc2F)c(=O)c(C(=O)O)cn3C2CC2)CC1 | 317 | 416 | 273 | 291 | 353 | 
CCCCCCCCCCCCCCCC(=O)OCC(=O)N1CCN(c2cc3c(cc2F)c(=O)c(C(=O)O)cn3C2CC2)CC1 | 75 | 30 | 112 | 119 | 56 | 
CC(C)(C)C(=O)N1CCN(c2cc3c(cc2F)c(=O)c(C(=O)O)cn3C2CC2)CC1 | 93 | 246 | 509 | 67 | 85 | 
CCCCCCCCCCCC(=O)OCC(=O)N1CCN(c2cc3c(cc2F)c(=O)c(C(=O)O)cn3C2CC2)CC1 | 39 | 3 | 15 | 49 | 621 | remaining at 144 h [4]: > 98%
